Variants at the floor of the assay were thinned out.
B1: tRNA (parent)
chain: GUUCCGUUGGCGUAAUGGUAACGCGUCUCCCUCCUAAGGAGAAGACUGCGGGUUCGAGUCCCGUACGGAACG

Variants of: B1
Assay: yeast fitness relative to wild type (ratio to wild type); higher = fitter; tRNA-Arg(CCU), competitive growth, 37 C, YPD
Method in brief: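 A pool of Saccharomyces cerevisiae strains, each with a tRNA-Arg(CCU) gene variant at the native genomic locus, was competed in YPD at 37°C for 24 hours across six parallel replicates. The variants had been chemically synthesised at a 3% per-site mutation rate over 69 sites, and gene amplicons before and after competition were read by 100-nucleotide paired-end sequencing. Darwinian fitness relative to wild type rested on changes in genotype frequencies. Genotypes required ≥ 100 starting reads, and estimates < 0.5 were set to 0.5.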

Row | Variant | yeast fitness
1 | A21G C27G C29U U35G | 0.552
2 | A21G G23A G58C | 0.537
3 | A21G C66U A69U | 0.771
4 | A21C U32A C46A | 0.744
5 | A21G C31G A70G | 0.787
6 | A21G C29U G41C A42G U53G A57C | ≤ 0.5
7 | A21G G23C U28A | ≤ 0.5
8 | A21G A40C A42U C46U C49U G51A A65C | 0.732
9 | A21G G41C | 0.997
10 | A21C U32C A40G | 0.557
11 | A21C U35A G50C A69C | ≤ 0.5
12 | A21G C33U C60U | 0.603
13 | A21G C33U C60A | ≤ 0.5
14 | A21G C27A A37U C46U C66U | ≤ 0.5
15 | A21C G38C G44C | 0.544
16 | A21C U59A | 0.791
17 | A21G C22U A45C | 0.539
18 | A21G G51U G58A | 0.777
19 | A21G G39C C46A | 0.881
20 | A21G A36G U53A A57U A65U | ≤ 0.5
21 | A21C C49U | 0.824
22 | A21G C29U A45U G67U | ≤ 0.5
23 | A21G C22U A42U A69U | ≤ 0.5
24 | A21C G23A C49A | ≤ 0.5

Row | Variant | yeast fitness
25 | A21G G68A | 1.01
26 | A21G C46U C60A | ≤ 0.5
27 | A21G A45C U59C | 0.732
28 | A21G G44A A45U | 0.914
29 | A21G A37G G39C C62U | ≤ 0.5
30 | A21C U53G C62U G68C | ≤ 0.5
31 | A21G C27A C34G G38A G63C | ≤ 0.5
32 | A21G C31G G63A | 0.774
33 | A21G U28C | 0.991
34 | A21G U28A | 0.81
35 | A21C C66U | 0.757
36 | A21C C66G | 0.609
37 | A21G G41A A42C A57C A69G | 0.686
38 | A21G A40G A70U | 0.609
39 | A21C C61G G68A | ≤ 0.5
40 | A21G G38C A40U G44C G67A A69C | ≤ 0.5
41 | A21G A42U C66U | 0.56
42 | A21G G23A A45C G52A A69C | 0.521
43 | A21C U28G C66U | ≤ 0.5
44 | A21G C34G G63A G67C | ≤ 0.5
45 | A21G C61G U64G | 0.586
46 | A21C G23U U59G | ≤ 0.5
47 | A21G C31U G52C G68A | ≤ 0.5
48 | A21G C55G C66U A69C | ≤ 0.5

Row | Variant | yeast fitness
49 | A21G G41C A45U | 0.546
50 | A21G G39C A42C | 0.563
51 | A21G G23A A57U A70U | ≤ 0.5
52 | A21G C24G C31G A43U | ≤ 0.5
53 | A21G C31U U35C C61U C66U | ≤ 0.5
54 | A21G G52A A57U G67C | ≤ 0.5
55 | A21C U54A | 0.552
56 | A21C U54C | 0.845
57 | A21G A45G A65C | 0.977
58 | A21G G23A G52C C61U | ≤ 0.5
59 | A21G G23A C46A | 0.543
60 | A21G A40U G52C C55A C66G | 0.539
61 | A21G C30G G67U | ≤ 0.5
62 | A21C C55A | 0.605
63 | A21C C55U | 0.712
64 | A21C C55G | ≤ 0.5
65 | A21G G23A C27G A37U G44A C49U G67C A69U | ≤ 0.5
66 | A21C U32G | 0.617
67 | A21G C31U A37G C62G | ≤ 0.5
68 | A21C G48A | 0.854
69 | A21G A36U C61U | ≤ 0.5
70 | A21C U35A | 0.601
71 | A21G C49U A70G | 0.817
72 | A21C U32C U64A | 0.664

Row | Variant | yeast fitness
73 | A21G C34U A37G C60A | 0.651
74 | A21G A70U | 1
75 | A21G C22U C55U | 0.567
76 | A21G C29U C34U C55A C60G | ≤ 0.5
77 | A21G C27U G38C G68C | ≤ 0.5
78 | A21G C34G C61U | 0.722
79 | A21C G44C G56A G63C G68A A69G | ≤ 0.5
80 | A21G A36G A42U A57G | ≤ 0.5
81 | A21G G25C A65G | 0.751
82 | A21C U32A C34U | ≤ 0.5
83 | A21G C61G C66U A69U | ≤ 0.5
84 | A21C U28A A40U C62G C66G | ≤ 0.5
85 | A21G G39A G63A A70G | 0.619
86 | A21G G50A C55U | 0.533
87 | A21G C27G C31G | 0.523
88 | A21G G58C A65U | 1.18
89 | A21G C22U C29G A45C | 0.515
90 | A21G C22U G63C A69C | 0.524
91 | A21G G39A A70G | 0.872
92 | A21G C60G | 0.667
93 | A21G C22U C60A | ≤ 0.5
94 | A21C G52C G67C | ≤ 0.5
95 | A21G A40G C61U | 0.654
96 | A21G C30G A69C | 0.544

Row | Variant | yeast fitness
97 | A21C U28A C55G A57U G67A | ≤ 0.5
98 | A21C C49U A69U | 0.61
99 | A21G C24A | 0.661
100 | A21G C24G | 0.642
101 | A21C C61U | 0.679
102 | A21G A45G | 0.91
103 | A21G A45U | 0.902
104 | A21G A45C | 0.89
105 | A21C U47A | 0.85
106 | A21G G25C C27G A42C | ≤ 0.5
107 | A21G C22A G56A | 0.763
108 | A21G C34G | 0.598
109 | A21G C34U | 0.701
110 | A21G C34G C66U | ≤ 0.5
111 | A21C G25C U26G U59G A65C | ≤ 0.5
112 | A21G G23A C27G C61U A69C | ≤ 0.5
113 | A21G A36G G51A A69C | ≤ 0.5
114 | A21C U26G C34U A40G G51A | 0.529
115 | A21G C22U A70U | 0.619
116 | A21G C49U C62G | 0.566
117 | A21G C49U C62A | 0.602
118 | A21C G48C G56C | ≤ 0.5
119 | A21G C46U G56A C61G | ≤ 0.5
120 | A21C U26G A43C | ≤ 0.5

Row | Variant | yeast fitness
121 | A21G C24G A37U C49A | ≤ 0.5
122 | A21C U35C A65G | 0.583
123 | A21G C31G A45G | 0.938
124 | A21C C55U A69C | ≤ 0.5
125 | A21G C29A A37G A42U | 0.516
126 | A21G C29U C31U | ≤ 0.5
127 | A21G G23A C34G A36U A57C C66U | ≤ 0.5
128 | A21G G39U C62U | 0.527
129 | A21C U64G A69G | 0.504
130 | A21G C33G G67A | ≤ 0.5
131 | A21G G58A | 1.01
132 | A21C G44C A57G G68C | 0.66
133 | A21G G52A A57G C66G | ≤ 0.5
134 | A21G C49U G63C | ≤ 0.5
135 | A21C G23A A37C U54C A65G | ≤ 0.5
136 | A21G C33A G51A A57U A65U | ≤ 0.5
137 | A21G C30G U54G A65G G68U A70C | ≤ 0.5
138 | A21G C29G U47G | ≤ 0.5
139 | A21C G48A C55U A65C | ≤ 0.5
140 | A21G C29U A57G | 0.602
141 | A21C G23A C24U C31U C49U | ≤ 0.5
142 | A21G C22U C30G G51A | 0.538
143 | A21G G39A G44C | ≤ 0.5
144 | A21G C22U G67A | 0.575

Row | Variant | yeast fitness
145 | A21C C62U A65C | 0.654
146 | A21G G23A C27G A37U G44A C49U | 0.564
147 | A21G C27G G67A | ≤ 0.5
148 | A21G C30U G68C | 0.582
149 | A21G C31A A42G | 0.561
150 | A21G C33A C49U C55G | ≤ 0.5
151 | A21C U28A U32C G68A | ≤ 0.5
152 | A21G C22U A43C | 0.57
153 | A21G A43C C60G G68C | ≤ 0.5
154 | A21C U26G U35A A40U | ≤ 0.5
155 | A21G C30G C55U | 0.682
156 | A21G C29U G41C C55U G68C | ≤ 0.5
157 | A21C G68C | 0.67
158 | A21C U54G C55G | 0.585
159 | A21G A42C A70U | 0.761
160 | A21G G38A | 0.881
161 | A21G C34G C61U A70C | 0.555
162 | A21G A42C C61U | 0.659
163 | A21C G25C A57G | 0.516
164 | A21C U28A | 0.738
165 | A21G U28A C30U C62A | 0.744
166 | A21G G23A C31U | 0.528
167 | A21G G25C A69C | 0.744

— the RNAGym collection of RNA variant scans (doi:10.1126/science.aae0568)
